Converted amounts (≈) assume the structure as drawn.
Key:
[1] = target: Ribosomal protein S6 kinase (P70S6K) (Homo sapiens) (UniProt Q9UBS0+P23443); assay: Inhibition of p70 S6K at 10 uM; type: protein-complex assay
In short: (§1)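 Kinase panel run at Upstate (Dundee). Each compound was tested at 10 µM against each enzyme and reported as % inhibition.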

[2] = target: RAC-alpha serine/threonine-protein kinase (Homo sapiens) (UniProt P31749); assay: Inhibition of PKBa at 10 uM; in short: as §1
[3] = target: Rho-associated protein kinase 2 (Homo sapiens) (UniProt O75116); assay: Inhibition of ROCK 2 at 10 uM; in short: as §1
Homo sapiens = species: Homo sapiens; conditions: at 10 µM
[4] = target: Glycogen synthase kinase-3 beta (Homo sapiens) (UniProt P49841); assay: Inhibition of GSK3b at 10 uM; in short: as §1
Malme-3M = assay: Inhibition of basal ERK phosphorylation in Malme-3M cells; type: functional, Homo sapiens
[5] = Aqueous solubility at pH 6.5; type: physicochemical
In short: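 Thermodynamic shake-flask method: crystalline solid (0.5 mg, crystallinity confirmed by polarizing microscopy) in 0.5 mL 10 mM potassium phosphate, pH 6.5, swirled 24 h at room temperature. Filtered aliquots were quantified by HPLC-PDA against a calibration curve.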

[6] = Oral bioavailability in rat; type: ADME, organism-based; conditions: Sprague-Dawley, in vivo
In short: (§2)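 Male Sprague Dawley rats (6-10 weeks) received IV 1 mg/kg (10% DMSO/90% saline) and PO 10 mg/kg (1% CMC/0.5% Tween 80). Serial tail-vein plasma was taken up to 24 h (IV) or 72 h (PO) and analysed by LC/MS/MS (9 ng/mL to 20 µg/mL). Parameters were calculated non-compartmentally.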

[7] = target: Mitogen-activated protein kinase 11 (Homo sapiens) (UniProt Q15759); assay: Inhibition of SAPK2b/p38--beta-2 at 10 uM; in short: as §1
[8] = target: Tyrosine-protein kinase Lck (Homo sapiens) (UniProt P06239); assay: Inhibition of LCK at 10 uM; in short: as §1
[9] = target: Ribosomal protein S6 kinase alpha-1 (Homo sapiens) (UniProt Q15418); assay: Inhibition of MAPKAP-K1a at 10 uM; in short: as §1
[10] = Volume of distribution in rat; type: ADME, organism-based; conditions: Sprague-Dawley, in vivo, read-out: Vdss; in short: as §2
[11] = target: Mitogen-activated protein kinase 1 (Homo sapiens) (UniProt P28482); assay: Inhibition of MAPK2/ERK2 at 10 uM; in short: as §1
[12] = target: Mitogen-activated protein kinase 8 (Homo sapiens) (UniProt P45983); assay: Inhibition of JNK/SAPK1c at 10 uM; in short: as §1
[13] = target: Dual specificity mitogen-activated protein kinase kinase 1 (Homo sapiens, UniProt Q02750); assay: Inhibitory activity against MEK1

Chain of Glycogen synthase kinase-3 beta (Homo sapiens) (P49841 whole entry, looked up): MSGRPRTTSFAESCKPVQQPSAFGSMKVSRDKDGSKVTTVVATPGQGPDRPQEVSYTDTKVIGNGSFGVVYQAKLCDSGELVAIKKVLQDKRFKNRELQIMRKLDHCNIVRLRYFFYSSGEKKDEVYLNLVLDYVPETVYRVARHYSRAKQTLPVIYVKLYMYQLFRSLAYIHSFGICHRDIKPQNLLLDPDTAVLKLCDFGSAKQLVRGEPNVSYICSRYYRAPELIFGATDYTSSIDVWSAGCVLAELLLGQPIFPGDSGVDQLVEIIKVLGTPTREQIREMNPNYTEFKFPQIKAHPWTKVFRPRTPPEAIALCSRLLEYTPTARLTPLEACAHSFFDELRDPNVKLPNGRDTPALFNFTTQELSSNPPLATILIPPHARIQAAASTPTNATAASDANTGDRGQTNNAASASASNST
Chain of Ribosomal protein S6 kinase alpha-1 (Homo sapiens) (Q15418 whole entry): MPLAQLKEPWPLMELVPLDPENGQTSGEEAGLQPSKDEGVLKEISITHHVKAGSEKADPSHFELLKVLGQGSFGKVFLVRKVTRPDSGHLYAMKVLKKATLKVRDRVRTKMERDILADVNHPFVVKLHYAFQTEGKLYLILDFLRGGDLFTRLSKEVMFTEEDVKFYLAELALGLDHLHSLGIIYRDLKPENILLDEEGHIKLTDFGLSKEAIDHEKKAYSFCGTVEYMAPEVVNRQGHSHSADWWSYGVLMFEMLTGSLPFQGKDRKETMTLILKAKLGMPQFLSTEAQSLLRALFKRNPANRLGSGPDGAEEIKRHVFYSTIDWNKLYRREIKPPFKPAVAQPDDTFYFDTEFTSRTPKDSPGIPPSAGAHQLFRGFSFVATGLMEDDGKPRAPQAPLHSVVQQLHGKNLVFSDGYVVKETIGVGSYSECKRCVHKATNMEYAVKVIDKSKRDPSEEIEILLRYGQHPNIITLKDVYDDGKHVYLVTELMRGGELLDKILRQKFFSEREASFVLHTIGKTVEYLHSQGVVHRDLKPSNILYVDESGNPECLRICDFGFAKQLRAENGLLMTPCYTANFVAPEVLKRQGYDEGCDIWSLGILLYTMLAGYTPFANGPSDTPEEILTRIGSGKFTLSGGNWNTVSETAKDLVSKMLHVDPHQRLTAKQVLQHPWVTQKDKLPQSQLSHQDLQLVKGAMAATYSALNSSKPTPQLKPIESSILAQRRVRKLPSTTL
Chain of Mitogen-activated protein kinase 8 (Homo sapiens) (P45983 whole entry): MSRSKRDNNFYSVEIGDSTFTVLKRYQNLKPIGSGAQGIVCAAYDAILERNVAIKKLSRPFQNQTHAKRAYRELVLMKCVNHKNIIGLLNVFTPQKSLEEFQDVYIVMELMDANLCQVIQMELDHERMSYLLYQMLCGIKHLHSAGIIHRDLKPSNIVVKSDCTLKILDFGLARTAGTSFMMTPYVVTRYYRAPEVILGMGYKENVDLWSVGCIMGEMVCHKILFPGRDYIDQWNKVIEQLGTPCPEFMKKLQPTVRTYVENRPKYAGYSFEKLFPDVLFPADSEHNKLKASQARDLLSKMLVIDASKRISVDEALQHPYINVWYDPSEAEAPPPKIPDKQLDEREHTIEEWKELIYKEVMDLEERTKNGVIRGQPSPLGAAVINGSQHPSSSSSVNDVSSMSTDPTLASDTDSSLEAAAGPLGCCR
Chain of Rho-associated protein kinase 2 (Homo sapiens) (O75116 whole entry, looked up): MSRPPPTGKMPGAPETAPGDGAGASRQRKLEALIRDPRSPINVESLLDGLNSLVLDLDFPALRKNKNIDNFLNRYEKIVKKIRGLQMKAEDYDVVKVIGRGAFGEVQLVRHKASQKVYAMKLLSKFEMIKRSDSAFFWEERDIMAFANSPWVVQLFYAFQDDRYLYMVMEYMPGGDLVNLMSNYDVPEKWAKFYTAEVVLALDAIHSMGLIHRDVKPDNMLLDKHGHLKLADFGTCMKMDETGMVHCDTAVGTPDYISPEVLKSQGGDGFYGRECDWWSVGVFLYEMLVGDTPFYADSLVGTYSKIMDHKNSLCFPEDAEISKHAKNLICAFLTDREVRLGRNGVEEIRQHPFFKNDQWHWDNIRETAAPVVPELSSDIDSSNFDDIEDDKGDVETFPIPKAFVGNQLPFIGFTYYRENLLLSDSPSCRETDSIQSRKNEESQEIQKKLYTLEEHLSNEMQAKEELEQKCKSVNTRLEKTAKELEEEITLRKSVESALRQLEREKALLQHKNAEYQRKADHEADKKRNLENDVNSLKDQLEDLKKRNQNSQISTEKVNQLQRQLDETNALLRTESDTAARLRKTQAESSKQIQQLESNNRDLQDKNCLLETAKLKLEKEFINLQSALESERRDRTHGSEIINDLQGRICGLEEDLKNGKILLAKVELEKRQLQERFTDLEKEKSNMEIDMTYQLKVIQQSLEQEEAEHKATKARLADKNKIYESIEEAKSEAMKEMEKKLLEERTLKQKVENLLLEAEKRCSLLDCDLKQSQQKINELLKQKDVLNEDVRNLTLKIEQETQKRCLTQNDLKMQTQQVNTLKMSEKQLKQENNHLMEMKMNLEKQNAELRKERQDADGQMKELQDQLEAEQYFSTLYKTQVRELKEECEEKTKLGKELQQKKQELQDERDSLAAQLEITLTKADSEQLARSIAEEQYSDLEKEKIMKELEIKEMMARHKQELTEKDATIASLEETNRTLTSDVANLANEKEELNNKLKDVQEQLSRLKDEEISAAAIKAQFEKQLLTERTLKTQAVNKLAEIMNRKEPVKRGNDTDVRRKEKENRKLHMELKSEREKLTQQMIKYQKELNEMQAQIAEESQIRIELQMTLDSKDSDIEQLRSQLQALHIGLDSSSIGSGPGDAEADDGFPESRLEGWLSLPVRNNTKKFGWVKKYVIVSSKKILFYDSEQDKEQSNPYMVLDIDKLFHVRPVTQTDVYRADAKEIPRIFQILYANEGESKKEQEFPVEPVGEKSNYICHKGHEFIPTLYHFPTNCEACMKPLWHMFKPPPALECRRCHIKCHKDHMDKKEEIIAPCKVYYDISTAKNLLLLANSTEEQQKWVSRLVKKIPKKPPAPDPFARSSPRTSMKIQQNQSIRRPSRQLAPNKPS
Chain of Mitogen-activated protein kinase 11 (Homo sapiens) (Q15759 whole entry): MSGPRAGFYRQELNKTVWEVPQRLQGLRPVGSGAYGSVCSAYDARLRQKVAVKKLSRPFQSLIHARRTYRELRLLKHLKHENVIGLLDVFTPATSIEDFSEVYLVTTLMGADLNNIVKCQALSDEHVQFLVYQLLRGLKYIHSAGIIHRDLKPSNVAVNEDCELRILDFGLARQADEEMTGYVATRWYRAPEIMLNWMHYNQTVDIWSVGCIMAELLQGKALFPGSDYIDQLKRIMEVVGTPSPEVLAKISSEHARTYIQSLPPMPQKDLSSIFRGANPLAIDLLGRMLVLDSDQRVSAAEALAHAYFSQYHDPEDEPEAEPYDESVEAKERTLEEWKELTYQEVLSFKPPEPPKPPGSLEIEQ
Chain of Mitogen-activated protein kinase 1 (Homo sapiens) (P28482 whole entry): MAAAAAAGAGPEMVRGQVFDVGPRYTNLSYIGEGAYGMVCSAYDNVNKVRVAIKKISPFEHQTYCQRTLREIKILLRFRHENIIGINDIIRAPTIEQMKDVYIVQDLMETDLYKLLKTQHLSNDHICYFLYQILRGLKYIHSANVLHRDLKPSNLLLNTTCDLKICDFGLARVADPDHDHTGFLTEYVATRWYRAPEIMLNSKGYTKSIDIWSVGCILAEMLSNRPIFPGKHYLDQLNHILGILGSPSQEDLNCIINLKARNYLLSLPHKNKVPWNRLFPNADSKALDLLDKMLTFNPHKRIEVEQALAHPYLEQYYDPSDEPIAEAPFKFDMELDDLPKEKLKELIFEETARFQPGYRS
Chain of RAC-alpha serine/threonine-protein kinase (Homo sapiens) (P31749 whole entry): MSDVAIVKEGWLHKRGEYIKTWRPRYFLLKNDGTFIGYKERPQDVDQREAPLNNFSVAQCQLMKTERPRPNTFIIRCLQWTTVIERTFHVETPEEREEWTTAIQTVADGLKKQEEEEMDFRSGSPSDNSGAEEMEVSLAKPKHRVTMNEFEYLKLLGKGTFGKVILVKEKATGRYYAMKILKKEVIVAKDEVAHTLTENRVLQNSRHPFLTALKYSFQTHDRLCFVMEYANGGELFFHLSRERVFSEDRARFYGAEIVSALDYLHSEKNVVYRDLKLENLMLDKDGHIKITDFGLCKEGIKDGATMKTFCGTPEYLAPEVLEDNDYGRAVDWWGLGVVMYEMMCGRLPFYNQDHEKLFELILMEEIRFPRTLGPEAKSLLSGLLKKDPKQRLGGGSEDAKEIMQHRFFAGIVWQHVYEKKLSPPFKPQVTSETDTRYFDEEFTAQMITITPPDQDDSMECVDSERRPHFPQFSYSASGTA
Chain of Tyrosine-protein kinase Lck (Homo sapiens) (P06239 2-509 limits assumed): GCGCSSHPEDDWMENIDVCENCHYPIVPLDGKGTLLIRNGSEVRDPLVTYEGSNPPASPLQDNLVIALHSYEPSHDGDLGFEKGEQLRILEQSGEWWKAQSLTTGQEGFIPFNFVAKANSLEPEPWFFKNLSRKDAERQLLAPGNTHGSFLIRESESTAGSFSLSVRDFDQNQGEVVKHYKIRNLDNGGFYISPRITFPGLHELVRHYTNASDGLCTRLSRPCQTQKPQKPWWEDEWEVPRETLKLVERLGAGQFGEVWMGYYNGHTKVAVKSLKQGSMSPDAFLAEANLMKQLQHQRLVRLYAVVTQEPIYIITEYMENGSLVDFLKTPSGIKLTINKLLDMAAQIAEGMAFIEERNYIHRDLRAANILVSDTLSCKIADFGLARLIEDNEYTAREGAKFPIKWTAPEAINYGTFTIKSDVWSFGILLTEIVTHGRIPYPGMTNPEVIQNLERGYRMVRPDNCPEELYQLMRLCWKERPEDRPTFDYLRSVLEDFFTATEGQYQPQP

## CCONC(=O)c1cn(C)c(=O)c(C)c1Nc1ccc(Br)cc1F
[1]
  inhibition: -1%
[2]
  inhibition: 6%
[3]
  inhibition: 13%
Homo sapiens
  inhibition: -3%
[4]
  inhibition: 15%
Malme-3M
  Activity: 10.6 nM
[5]
  solubility: 60 µg/mL (≈ 151 µM)
[6]
  bioavailability: 80%
[7]
  inhibition: 13%
[8]
  inhibition: 9%
[9]
  inhibition: 3%
[10]
  Vd: 0.4 L/kg
[11]
  inhibition: 6%
[12]
  inhibition: 23%

## CONC(=O)c1cn(C)c(=O)c(C)c1Nc1ccc(Br)cc1F
[1]
  inhibition: -2%
[2]
  inhibition: 12%
[3]
  inhibition: 10%
Homo sapiens
  inhibition: -9%
[4]
  inhibition: 12%
Malme-3M
  Activity: 39 nM
[5]
  solubility: 200 µg/mL (≈ 521 µM)
[6]
  bioavailability: 73%
[7]
  inhibition: 5%
[8]
  inhibition: -1%
[9]
  inhibition: -8%
[13]
  IC50: 105 nM
[10]
  Vd: 0.4 L/kg
[11]
  inhibition: -9%
[12]
  inhibition: 7%

## Cc1c(Nc2ccc(Br)cc2F)c(C(=O)NOCCO)cn(C)c1=O
[1]
  inhibition: 18%
[2]
  inhibition: -4%
[3]
  inhibition: 13%
Homo sapiens
  inhibition: -7%
[4]
  inhibition: 17%
Malme-3M
  Activity: 2 nM
[5]
  solubility: 450 µg/mL (≈ 1090 µM)
[6]
  bioavailability: 53%
[7]
  inhibition: 16%
[8]
  inhibition: 13%
[9]
  inhibition: -9%
[13]
  IC50: 18 nM
[10]
  Vd: 1.1 L/kg
[11]
  inhibition: 6%
[12]
  inhibition: 23%

— ChEMBL document CHEMBL1147738, “Potent and selective mitogen-activated protein kinase kinase (MEK) 1,2 inhibitors. 1. 4-(4-bromo-2-fluorophenylamino)-1- methylpyridin-2(1H)-ones” (J Med Chem, 2006)
